In series [1] the target is T1, PfGSK3 (Plasmodium falciparum, UniProt O77344).
T1 sequence (O77344 1-440): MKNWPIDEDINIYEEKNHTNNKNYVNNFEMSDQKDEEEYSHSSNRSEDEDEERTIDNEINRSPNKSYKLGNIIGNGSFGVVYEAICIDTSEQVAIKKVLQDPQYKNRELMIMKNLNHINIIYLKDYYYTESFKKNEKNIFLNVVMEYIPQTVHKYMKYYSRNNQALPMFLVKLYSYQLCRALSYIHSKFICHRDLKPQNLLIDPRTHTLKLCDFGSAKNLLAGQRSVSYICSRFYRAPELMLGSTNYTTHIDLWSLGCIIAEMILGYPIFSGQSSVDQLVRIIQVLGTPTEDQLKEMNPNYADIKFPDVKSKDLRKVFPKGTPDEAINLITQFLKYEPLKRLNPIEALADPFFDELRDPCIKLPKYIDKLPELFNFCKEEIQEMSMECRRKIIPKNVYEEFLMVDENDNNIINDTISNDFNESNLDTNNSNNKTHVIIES
Nature of the series: KinaseSeeker split luciferase assay on PfGSK3. The following applies: screen at 1 μM. The series is classed as biochemical. In outline: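 Split-luciferase binding assay: lysate with Cfluc-PfGSK3 fusion plus Fos-Nfluc, incubated 2 h with test compound in DMSO (or DMSO control) and a kinase-specific probe. Luminescence was read immediately after luciferin reagent. % inhibition = (control − sample)/control × 100. Compounds were first counter-screened against split luciferase, then screened at 1 μM.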

Series [2] concerns the target T2, PfPK6 (Plasmodium falciparum, UniProt Q8IDW1).
T2 sequence (Q8IDW1 1-305): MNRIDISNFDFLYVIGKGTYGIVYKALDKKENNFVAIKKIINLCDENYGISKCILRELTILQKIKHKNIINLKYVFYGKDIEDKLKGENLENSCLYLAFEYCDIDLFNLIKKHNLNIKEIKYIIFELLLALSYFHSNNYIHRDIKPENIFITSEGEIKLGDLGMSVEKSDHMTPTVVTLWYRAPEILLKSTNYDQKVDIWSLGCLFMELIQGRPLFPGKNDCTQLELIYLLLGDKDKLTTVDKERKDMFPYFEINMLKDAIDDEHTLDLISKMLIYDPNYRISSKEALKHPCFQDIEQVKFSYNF
Nature of the series: KinaseSeeker split luciferase assay on PfPK6. The series is classed as biochemical. Particulars: compared to IKK16.

Series [3] can be described thus: HepG2 CellTiter-Glo cytotoxicity assay. The series is classed as cell-based, human. The following applies: human, HepG2 cells. The procedure, abridged:
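HepG2 cells were grown in DMEM with 10% FBS, 1% NEAA and 1% L-glutamine, without antibiotics. They were seeded at 4000 cells/well and left overnight at 37 °C, 5% CO₂. Test compound was added at 200 nM or 2 μM, in quadruplicate, with DMSO held constant, for 48 h. Viability was read by CellTiter-Glo 2 luminescence. % viability is the average of two experiments.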

Series [4] concerns Pf3D7. The following applies: read-out: Pf3D7 blood stage EC50; blood stage proliferation; cited from earlier work.
Series [5] concerns PfCDPK1. The following applies: read-out: PfCDPK1 IC50; cited from earlier work.

The source of these data is publication PMC9574854 (Journal of Medicinal Chemistry, 2022).

For `c1ccc2sc(-c3ccnc(Nc4ccc(CN5CCC(N6CCCC6)CC5)cc4)n3)cc2c1` [Compound 12, 4-(Benzo[b]thiophen-2-yl)-N-(4-((4-(pyrrolidin-1-yl)piperidin-1-yl)methyl)phenyl)pyrimidin-2-amine], the “activity on PfGSK3, in words” value in series [1] is listed as “abolished activity”. Moreover, the “fold increase in potency on PfPK6” value in series [2] is roughly 3 fold. For the same compound, in series [3], the viability at 48 h, 200 nM turned out to be 100%.
Regarding `Cc1cn2c(-c3ccnc(NCC4CC4)n3)c(-c3ccc(F)c(NS(C)(=O)=O)c3)nc2cc1CN(C)C` [ML10], the EC50 in series [4] is 2.1 nM.
With `N[C@H]1CC[C@H](Nc2nc(Nc3ccc(C(=O)N4CCCCC4)cc3)c3ncn(-c4cccc(F)c4)c3n2)CC1` [Purfalcamine], the IC50 in series [5] is 17 nM.

Broadly, the viability is the share of living cells, or the viability signal relative to a control. Usually EC50 stands for the concentration at which the effect is half-maximal. One may read the IC50 as the concentration that gives 50% inhibition.
